According to the M2OR odorant receptor database:

Legend:
Details in all cases: stereoisomer not certain
[1] = molecular target: T1, OR10H3 (Homo sapiens) (UniProt O60404)
T1 sequence (whole entry): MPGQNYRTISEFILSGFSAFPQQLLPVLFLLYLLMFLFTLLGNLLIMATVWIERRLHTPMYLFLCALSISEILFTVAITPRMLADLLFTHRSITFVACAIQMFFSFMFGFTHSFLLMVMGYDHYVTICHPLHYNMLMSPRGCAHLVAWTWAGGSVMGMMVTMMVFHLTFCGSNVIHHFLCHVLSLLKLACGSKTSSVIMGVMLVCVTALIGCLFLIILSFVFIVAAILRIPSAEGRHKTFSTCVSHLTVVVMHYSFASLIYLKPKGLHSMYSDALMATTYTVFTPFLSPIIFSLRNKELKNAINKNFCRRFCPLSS
How it was run: (§1)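 Each entry records the cell line, G-protein, co-transfected protein and tags used. Methods varied with the source, often transient luciferase assays in mammalian cell lines. A receptor–molecule pair is called responsive (active) if the original authors judged its signal statistically different from baseline and non-responsive (inactive) otherwise.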

[2] = molecular target: T2, OR10H4 (Homo sapiens) (UniProt Q8NGA5)
T2 sequence (whole entry): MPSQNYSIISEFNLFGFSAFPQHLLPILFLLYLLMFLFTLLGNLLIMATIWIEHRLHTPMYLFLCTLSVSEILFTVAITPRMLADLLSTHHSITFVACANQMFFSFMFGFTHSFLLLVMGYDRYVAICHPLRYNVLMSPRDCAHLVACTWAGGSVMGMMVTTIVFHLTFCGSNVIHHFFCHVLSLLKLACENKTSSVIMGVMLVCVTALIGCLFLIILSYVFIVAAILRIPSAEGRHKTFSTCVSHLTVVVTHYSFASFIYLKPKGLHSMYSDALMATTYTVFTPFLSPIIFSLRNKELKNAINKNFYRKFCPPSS
How it was run: as §1

[3] = molecular target: T3, OR10H5 (Homo sapiens) (UniProt Q8NGA6)
T3 sequence (whole entry): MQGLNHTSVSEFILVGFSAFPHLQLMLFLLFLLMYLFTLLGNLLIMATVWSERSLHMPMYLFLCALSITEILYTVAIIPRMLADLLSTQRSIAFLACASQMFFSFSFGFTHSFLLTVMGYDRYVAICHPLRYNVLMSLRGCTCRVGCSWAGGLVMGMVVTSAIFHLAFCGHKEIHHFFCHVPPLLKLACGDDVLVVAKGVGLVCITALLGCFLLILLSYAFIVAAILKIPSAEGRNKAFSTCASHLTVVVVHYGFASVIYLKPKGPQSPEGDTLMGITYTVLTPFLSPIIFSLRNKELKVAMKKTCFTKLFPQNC
How it was run: as §1

[4] = molecular target: T4, OR10J1 (Homo sapiens) (UniProt P30954)
T4 sequence (whole entry): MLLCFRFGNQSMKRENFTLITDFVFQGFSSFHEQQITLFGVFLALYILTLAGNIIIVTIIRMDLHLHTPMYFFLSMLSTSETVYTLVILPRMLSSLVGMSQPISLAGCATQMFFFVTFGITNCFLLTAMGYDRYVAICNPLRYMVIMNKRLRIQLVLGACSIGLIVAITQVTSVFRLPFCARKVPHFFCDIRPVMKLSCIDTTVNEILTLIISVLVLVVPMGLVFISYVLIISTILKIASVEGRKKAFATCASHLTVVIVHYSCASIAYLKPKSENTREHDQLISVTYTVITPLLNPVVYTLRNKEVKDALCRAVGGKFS
How it was run: as §1

[5] = molecular target: T5, OR10J3 (Homo sapiens) (UniProt Q5JRS4)
T5 sequence (whole entry): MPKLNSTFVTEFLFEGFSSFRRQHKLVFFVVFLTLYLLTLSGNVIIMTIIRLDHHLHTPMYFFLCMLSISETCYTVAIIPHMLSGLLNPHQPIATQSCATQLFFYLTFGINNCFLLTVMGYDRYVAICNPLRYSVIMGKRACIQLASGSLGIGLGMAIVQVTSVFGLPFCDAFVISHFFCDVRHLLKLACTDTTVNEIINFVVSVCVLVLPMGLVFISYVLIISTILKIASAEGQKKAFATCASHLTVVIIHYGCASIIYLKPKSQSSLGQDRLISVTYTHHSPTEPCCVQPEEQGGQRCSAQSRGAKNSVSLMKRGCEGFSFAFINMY
How it was run: as §1

[6] = molecular target: T6, OR10J5 (Homo sapiens) (UniProt Q8NHC4)
T6 sequence (whole entry): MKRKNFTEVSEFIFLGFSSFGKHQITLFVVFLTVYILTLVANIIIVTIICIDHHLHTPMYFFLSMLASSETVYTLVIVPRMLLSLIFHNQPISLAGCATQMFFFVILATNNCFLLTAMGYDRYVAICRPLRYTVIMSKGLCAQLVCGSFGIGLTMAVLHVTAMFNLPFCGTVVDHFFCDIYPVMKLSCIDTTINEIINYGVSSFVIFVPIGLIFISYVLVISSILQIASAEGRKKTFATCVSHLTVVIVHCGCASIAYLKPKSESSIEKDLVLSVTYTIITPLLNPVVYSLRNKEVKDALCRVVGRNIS
How it was run: as §1

[7] = molecular target: T7, OR10K1 (Homo sapiens) (UniProt Q8NGX5)
T7 sequence (whole entry): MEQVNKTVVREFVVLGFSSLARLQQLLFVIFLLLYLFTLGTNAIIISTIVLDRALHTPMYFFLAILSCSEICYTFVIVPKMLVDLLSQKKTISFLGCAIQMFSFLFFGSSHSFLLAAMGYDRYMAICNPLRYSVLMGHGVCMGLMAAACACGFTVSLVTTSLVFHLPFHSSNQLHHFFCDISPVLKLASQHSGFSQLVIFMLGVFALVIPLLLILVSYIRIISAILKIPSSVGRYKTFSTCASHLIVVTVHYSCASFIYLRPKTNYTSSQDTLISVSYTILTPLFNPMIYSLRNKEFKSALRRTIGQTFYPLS
How it was run: as §1

[8] = molecular target: T8, OR10K2 (Homo sapiens) (UniProt Q6IF99)
T8 sequence (whole entry): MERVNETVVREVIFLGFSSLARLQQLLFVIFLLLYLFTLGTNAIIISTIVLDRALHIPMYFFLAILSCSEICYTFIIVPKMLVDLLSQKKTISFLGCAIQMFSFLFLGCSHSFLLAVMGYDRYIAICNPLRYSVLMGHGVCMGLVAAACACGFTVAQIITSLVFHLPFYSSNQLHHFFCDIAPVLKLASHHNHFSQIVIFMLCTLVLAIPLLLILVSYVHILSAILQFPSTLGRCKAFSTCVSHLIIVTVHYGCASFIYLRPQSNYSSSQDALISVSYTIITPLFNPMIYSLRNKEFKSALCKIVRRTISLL
How it was run: as §1

[9] = molecular target: T9, OR10P1 (Homo sapiens) (UniProt Q8NGE3)
T9 sequence (whole entry): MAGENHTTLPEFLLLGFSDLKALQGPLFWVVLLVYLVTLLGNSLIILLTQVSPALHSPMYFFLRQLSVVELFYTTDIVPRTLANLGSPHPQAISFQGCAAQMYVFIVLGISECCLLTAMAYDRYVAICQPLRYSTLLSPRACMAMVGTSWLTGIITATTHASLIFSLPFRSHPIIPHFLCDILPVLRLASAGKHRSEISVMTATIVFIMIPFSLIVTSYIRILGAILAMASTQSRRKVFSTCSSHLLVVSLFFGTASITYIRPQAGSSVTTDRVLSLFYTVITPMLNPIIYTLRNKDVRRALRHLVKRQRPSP
How it was run: as §1

[10] = molecular target: T10, OR10Q1 (Homo sapiens) (UniProt Q8NGQ4)
T10 sequence (whole entry): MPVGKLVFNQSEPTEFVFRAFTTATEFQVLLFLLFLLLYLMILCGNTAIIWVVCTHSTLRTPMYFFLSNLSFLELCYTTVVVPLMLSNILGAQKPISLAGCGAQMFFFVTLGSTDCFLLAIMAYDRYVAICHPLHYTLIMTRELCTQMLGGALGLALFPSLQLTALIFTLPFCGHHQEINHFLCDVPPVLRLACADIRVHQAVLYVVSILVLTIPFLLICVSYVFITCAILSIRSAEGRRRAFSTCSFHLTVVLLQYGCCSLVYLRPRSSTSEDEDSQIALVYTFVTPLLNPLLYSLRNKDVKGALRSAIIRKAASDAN
How it was run: as §1

Measured: odorant receptor agonist call

CCCCC(S)C(C)CO (stereo not given)
active: [6]
inactive: [1] | [2] | [3] | [4] | [5] | [7] | [8] | [9] | [10]
